Diaphorase act: compounds boosting diaphorase resazurin reduction – biochemical, uHTS, resorufin fluorescence, counter-screen for diaphorase-coupled primary assays, primary screen; AID 1229, 2008; activation factor at 20 µM; 0.005% of 190,000 active; Diaphorase/resazurin coupled assay, 16 min; hits give high values; 1 = vehicle wells, 0 = NADH-free wells;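 active = diaphorase activity raised at least twofold by the compound at 20 µM; inactive = activation factor below 2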
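Test system: Clostridium kluyveri diaphorase, purified enzyme. Buffer or medium: 50 mM HEPES pH 7.4 buffer plus MgCl2 and Tween 20. Also added: 0.114 mM NADH and 0.1 mM resazurin, final amounts. Dosing: compound 20 µM once, DMSO 1%. Schedule: 16 min enzyme reaction, ambient temperature. Detection: fluorescence of resorufin, 544 nm excitation, 590 nm emission.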
Diaph inh CS: diaphorase inhibitors and chemical oxidizers, primary screen, counter-screen for diaphorase-coupled primary assays, biochemical, uHTS, resorufin fluorescence; inhibition, % at 20 µM; 0.69% of 190,000 active; diaphorase resazurin-to-resorufin fluorescence, NADH, 16 min; bacterial (C. kluyveri) enzyme, not human; AID 1217, 2008;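 active = primary screen inhibition at 20 µM above a set limit, cut at about 50% in these data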
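controls = No-NADH positive control and DMSO neutral control | system = Clostridium kluyveri diaphorase enzyme | timing = reaction incubation of 16 min at room temperature | signal = resorufin fluorescence 544/590 nm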
ROMK mod: ROMK potassium channel modulators, primary screen, cell-based, thallium flux, MLSMR library. Tet-inducible ROMK, thallium flux fluorescence; actives lie on both sides. ATP-sensitive inward rectifier potassium channel 1 (Homo sapiens), P48048. 2% of 130,000 active. B-score at 10 µM;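 active = signal ratio slope over the read window, or its plate-corrected B-score, at least 3 SD from the plate mean, either direction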;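 note: B-score of the F/F0 ratio slope over 7 to 12 s after thallium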
WT yeast gro inh: growth inhibition of WT strain, primary screen, mitochondrial fusion inhibitor project, WT and mutant strains, chemical genetic. inhibition, % at 10 µM. 2.1% of 190,000 active. mitochondrial fusion phenotypic screen; in the data active = inhibition above about 58%; tested in S. cerevisiae
Lmaj promast: Leishmania major promastigote growth inhibition, primary screen; inhibition, % at 10 µM; Leishmania major promastigotes, resazurin fluorescence viability; 9% of 200,000 active; in the data active = inhibition above about 50%;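 note: promastigotes grown with compound for 44 hours at 28 °C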
Cl transport mod: KCC2 cotransporter modulators, thallium flux, primary screen, cell-based, HEK293 KCC2, FluoZin-2 fluorescence, MLSMR | Solute carrier family 12 member 5 (Homo sapiens), Q9H2X9 | KCC2 cells, thallium flux FluoZin-2 fluorescence | B-score of Tl+ flux slope (higher = more flux/activation; lower = inhibition) at 10 µM | 2.2% of 190,000 active | AID 1456, 2008;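 active = thallium flux slope and its plate-corrected score both differing from the plate sample mean at a set confidence after two filtering rounds, in either direction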;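 note: slope of fluorescence scaled to starting intensity during 10 to 20 s after thallium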
Target sequence (Q9H2X9 whole entry, looked up): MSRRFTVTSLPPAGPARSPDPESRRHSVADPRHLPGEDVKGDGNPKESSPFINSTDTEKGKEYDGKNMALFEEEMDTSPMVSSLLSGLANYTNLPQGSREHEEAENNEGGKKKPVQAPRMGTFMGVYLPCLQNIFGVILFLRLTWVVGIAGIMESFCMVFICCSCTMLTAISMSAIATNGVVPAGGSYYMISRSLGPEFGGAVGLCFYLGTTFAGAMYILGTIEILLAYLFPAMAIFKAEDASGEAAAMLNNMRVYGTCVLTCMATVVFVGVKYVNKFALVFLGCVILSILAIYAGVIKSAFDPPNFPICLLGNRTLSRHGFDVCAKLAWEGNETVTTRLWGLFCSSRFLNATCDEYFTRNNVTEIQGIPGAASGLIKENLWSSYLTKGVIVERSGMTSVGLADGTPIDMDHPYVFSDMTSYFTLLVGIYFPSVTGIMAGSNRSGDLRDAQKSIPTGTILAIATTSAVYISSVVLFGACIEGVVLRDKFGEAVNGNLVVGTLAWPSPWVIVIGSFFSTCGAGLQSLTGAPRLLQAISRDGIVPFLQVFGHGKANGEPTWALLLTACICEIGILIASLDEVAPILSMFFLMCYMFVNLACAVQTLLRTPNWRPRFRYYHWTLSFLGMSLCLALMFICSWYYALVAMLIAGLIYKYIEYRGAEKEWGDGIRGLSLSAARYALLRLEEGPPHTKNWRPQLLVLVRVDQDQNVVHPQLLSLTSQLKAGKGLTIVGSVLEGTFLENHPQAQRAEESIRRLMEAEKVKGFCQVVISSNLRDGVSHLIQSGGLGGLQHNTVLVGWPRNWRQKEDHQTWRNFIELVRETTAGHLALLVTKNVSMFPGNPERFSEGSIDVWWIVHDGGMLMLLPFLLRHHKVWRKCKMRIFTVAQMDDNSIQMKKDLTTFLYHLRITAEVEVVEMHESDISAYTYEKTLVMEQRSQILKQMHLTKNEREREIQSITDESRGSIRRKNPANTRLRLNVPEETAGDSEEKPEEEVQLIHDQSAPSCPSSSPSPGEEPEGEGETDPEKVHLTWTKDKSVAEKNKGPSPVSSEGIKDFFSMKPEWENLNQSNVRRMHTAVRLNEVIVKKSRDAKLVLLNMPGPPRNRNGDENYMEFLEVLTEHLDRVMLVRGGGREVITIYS
KCC2 sec1: KCC2 modulators in sodium-free buffer, confirmation, cell-based, HEK293 KCC2, thallium flux, secondary assay; shares compounds with Cl transport mod; FluoZin2 fluorescence; hits give high values; normalised thallium flux (F/F0 slope) at 10 µM; 15% of 3,700 active;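 active = thallium flux slope above the same plate's solvent-only control mean plus 3 SD; inconclusive = the two replicate wells disagree; inactive = no significant difference from solvent-only control wells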
KCC2 bumet counter: thallium flux persisting under bumetanide in KCC2 cells, confirmation, counter-screen for KCC2 modulator project, cell-based, HEK293 KCC2, FluoZin2, secondary assay 3; HEK293-KCC2 + bumetanide/ouabain; hits give high values; normalized thallium flux at 10 µM; shares compounds with Cl transport mod; 49% of 3,700 active;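 active = thallium entry rate above the same plate's blocked-transporter control wells by more than 3 SD; inconclusive = the two repeat wells disagree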;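 note: raw slope of fluorescence over initial fluorescence between 10 and 20 s after thallium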
KCC2 secondary2: KCC2 modulators without ouabain present, confirmation, cell-based, HEK293 KCC2, thallium flux, FluoZin2, secondary assay 2; shares compounds with Cl transport mod; thallium flux FluoZin2 fluorescence; actives lie on both sides; F/F0 rise rate, 10–20 s post-thallium; normalized thallium flux at 10 µM; 23% of 3,700 active;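 active = thallium flux slope more than 3 SD above or below the plate's solvent-only control mean, mostly below; inconclusive = the two repeat wells disagreed; inactive = no significant shift from solvent-only controls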
HEK293 Tl flux: thallium flux modulation in parental HEK cells, confirmation, counter-screen for KCC2 modulator project, cell-based, counterscreen 1. shares compounds with Cl transport mod. HEK293 parental cells, thallium flux FluoZin2, ouabain; baseline-ratio fluorescence slope, 10–20 s after thallium. thallium flux rate (normalised fluorescence) at 10 µM. 46% of 3,700 active. AID 1716, 2009;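 active = thallium flux rate significantly above the same plate's solvent-only control wells, beyond their mean plus 3 SD; inconclusive = the two replicate wells gave conflicting results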
KCC2 ouabain: KCC2 inhibitors and activators, ouabain retest, confirmation, HEK-KCC2 cells; shares compounds with Cl transport mod; AID 1717, 2009; 48% of 3,700 active; HEK293-KCC2, thallium flux FluoZin2 fluorescence; bidirectional: low = inhibitor, high = activator; raw Tl+ flux slope (below DMSO = inhibition, above = activation) at 10 µM;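 active = thallium flux slope beyond 3 SD from same-plate DMSO control mean in most replicates, usually higher, sometimes lower; inconclusive = repeat tests gave conflicting results; inactive = no significant difference from controls in most replicates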;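 note: slope of initial-normalized fluorescence between seconds 10 and 20 after thallium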
HEK293 Tl flux2: native HEK Tl+ uptake effects, second counter-screen – HEK cells, counterscreen 2, counter-screen for KCC2 modulator project, confirmation; shares compounds with Cl transport mod; HEK293 parental, thallium flux FluoZin-2 fluorescence slope; thallium flux slope at 10 µM; 33% of 3,700 active; AID 1718, 2009;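 active = thallium flux slope above the same plate's solvent-control mean plus 3 SD in both duplicate wells; inconclusive = duplicate wells that disagreed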;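 note: run without ouabain in cells lacking the KCC2 cotransporter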
A number is an active result; i = inactive; ? = inconclusive; nt = no result shown. Compounds with a hit are over-represented: about 12% of the library has one in this group of screens.

SMILES	Diaphorase act	Diaph inh CS	ROMK mod	WT yeast gro inh	Lmaj promast	Cl transport mod	KCC2 sec1	KCC2 bumet counter	KCC2 secondary2	HEK293 Tl flux	KCC2 ouabain	HEK293 Tl flux2
O=C(NC(Cc1ccccc1)C(=O)OCC(=O)N1CCc2ccccc21)c1ccco1 (centres undefined)	i	i	nt	i	i	-3.7	i	i	0.022	i	i	i
O=C(CSc1ccc(-c2ccc(F)cc2)nn1)N1CCCc2ccccc21	i	i	nt	i	i	-3.7	i	i	0.02	?	0.013	i
CCC(Cc1ccccc1)n1c(=S)[nH]c2ccccc2c1=O (centres undefined)	i	i	i	i	i	50	0.019	0.15	i	0.059	0.088	0.017
COc1ccc(N2CCN(C(c3nnnn3C3CCCC3)C(C)C)CC2)cc1 (centres undefined)	i	i	i	i	i	i	nt	nt	nt	nt	nt	nt
COc1cccc(C2N(c3ccccc3)CCN2c2ccccc2)c1OC	i	i	i	i	i	i	nt	nt	nt	nt	nt	nt
COc1ccc(C2/C=C\CN(C(=O)c3ccccc3)[C@H](Cc3ccccc3)C(=O)N2Cc2ccc(F)cc2)cc1 (some centres undefined)	nt	nt	nt	nt	nt	i	nt	nt	nt	nt	nt	nt
COc1ccc(CCN(Cc2cccs2)S(=O)(=O)c2ccc(S(=O)(=O)N3CCCCCC3)cc2)cc1OC	i	i	nt	i	i	i	nt	nt	nt	nt	nt	nt
NCCCCCc1nnc(SCC(=O)c2ccc(Cl)cc2)o1	i	i	nt	i	i	i	nt	nt	nt	nt	nt	nt
CCOC(=O)N1CCN(C(=S)NC(=O)C23CC4CC(CC(C4)C2)C3)CC1	i	i	i	i	i	5.9	i	0.03	i	0.012	?	i
CCNc1nc(C)nc2c1oc1ccccc12	i	i	i	i	i	nt	nt	nt	nt	nt	nt	nt
Cc1ccccc1C(=O)Nc1cccc(NC(=S)NC(=O)c2cccs2)c1	i	i	nt	i	i	i	nt	nt	nt	nt	nt	nt
COc1ccc2oc(=O)c(-c3ccccc3C(=O)N3CCOCC3)cc2c1	i	i	i	i	i	i	nt	nt	nt	nt	nt	nt
CCCCNC(=O)CCn1c(=O)c2ccccc2n(Cc2ccc(F)cc2)c1=O	i	i	i	i	i	i	nt	nt	nt	nt	nt	nt
COC(=O)COc1cc(Cl)c(C=O)cc1OC	i	i	i	i	i	i	nt	nt	nt	nt	nt	nt
O=C(CNC(=O)/C(=C\c1ccc(Br)cc1)NC(=O)c1ccccc1)OCc1ccccc1	i	i	nt	i	i	-6.1	i	i	0.021	i	0.012	i
CCOC(=O)C1=C(C)N=C2SCCC(=O)N2[C@@H]1/C=C/c1ccccc1	i	i	nt	i	i	i	nt	nt	nt	nt	nt	nt
CCOC(=O)c1c(NC(=O)CC2SC(N)=NC2=O)sc(C)c1C (centres undefined)	i	i	i	i	i	i	nt	nt	nt	nt	nt	nt
CCSc1nnc(NC(=O)CSc2nccn2-c2cccc(C)c2C)s1	i	i	i	i	i	3.1	i	0.016	i	0.015	i	0.018
CCOc1ccccc1NC(=O)C(=O)/C=C(\O)c1cc(OC)ccc1OC	i	i	i	i	i	5.8	i	0.026	i	0.022	0.029	0.014
COc1ccccc1/C=C/C=N/n1c(-c2ccc(Cl)cc2)n[nH]c1=S	nt	nt	nt	nt	nt	13	i	0.023	i	0.011	0.031	?
CC(=O)c1ccccc1OCCn1nnc(-c2ccc(C)cc2)n1	i	i	nt	i	i	i	nt	nt	nt	nt	nt	nt
S=c1[nH]nc(Nc2ccccc2Cl)s1	i	i	i	i	i	-5.3	0.0041	0.0094	0.022	0.012	0.012	0.014
NC1=NC(c2ccc(Cl)cc2)n2c(nc3ccccc32)N1 (centres undefined)	i	i	nt	i	i	i	nt	nt	nt	nt	nt	nt
COC(CNC(=O)c1cccc(-n2c(=S)[nH]c3cc(Cl)ccc3c2=O)c1)OC	i	i	i	i	i	4.4	?	0.021	i	0.015	?	0.012
CCCCN(C(=O)CNC(=O)c1ccco1)C(C(=O)NC1CCCC1)c1ccc(OC)cc1 (centres undefined)	i	i	i	i	i	i	nt	nt	nt	nt	nt	nt
SMILES	Diaphorase act	Diaph inh CS	ROMK mod	WT yeast gro inh	Lmaj promast	Cl transport mod	KCC2 sec1	KCC2 bumet counter	KCC2 secondary2	HEK293 Tl flux	KCC2 ouabain	HEK293 Tl flux2
Cc1cc2c(ncn2Cc2ccccc2)c([N+](=O)[O-])c1C	i	i	nt	i	i	i	nt	nt	nt	nt	nt	nt
Cc1c(NC(=O)CCCCCN2C(=O)c3ccccc3C2=O)c(=O)n(-c2ccccc2)n1C	i	i	i	i	i	i	nt	nt	nt	nt	nt	nt
Oc1c(C=Nc2ccccc2)sc2ccccc12	nt	nt	i	i	i	2.78	i	i	i	i	?	i
Cc1ccc(S(=O)(=O)N2CCC(C)CC2)c([N+](=O)[O-])c1	i	i	i	i	i	i	nt	nt	nt	nt	nt	nt
COCCNC(=S)N(C)C1(c2ccccc2Cl)CCCCC1=O (centres undefined)	i	i	i	i	i	i	nt	nt	nt	nt	nt	nt
COC(=O)c1ccc(N=c2sc(C(=O)OC)cc(=O)n2C)cc1	i	i	nt	i	i	i	nt	nt	nt	nt	nt	nt
O=C(O)c1ccc2cccnc2c1O	nt	nt	nt	nt	nt	i	nt	nt	nt	nt	nt	nt
Cc1cc(C)c2nc(SCCc3ccccc3)nc(C)c2c1	i	i	i	i	i	i	nt	nt	nt	nt	nt	nt
Cc1c(/C=N\NC(=O)c2ccc(F)cc2)cnn1C	i	i	i	i	i	i	nt	nt	nt	nt	nt	nt
S=C1CSc2ccccc2N1	i	i	nt	i	i	8.6	i	0.016	i	0.014	?	0.014
O=c1c2ccccc2nc(SCc2ccccc2)n1CC1CCCO1 (centres undefined)	nt	nt	nt	nt	nt	i	nt	nt	nt	nt	nt	nt

Source: PubChem
